# Measurements reported in ChEMBL document CHEMBL1152988, “Mutated response regulator graR is responsible for phenotypic conversion of Staphylococcus aureus from heterogeneous vancomycin-intermediate resistance to vancomycin-intermediate resistance” (2008).
# Key:
# [1] = tested on: Staphylococcus aureus; test: Antibacterial activity against heterogeneous vancomycin-intermediate Staphylococcus aureus Mu3 after 24 hrs by agar dilution method; assay type: functional; conditions: Mu3, 24 h
# Procedure, shortened: (§1)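 Agar dilution MICs per CLSI, with vancomycin MIC in BHI agar. Vancomycin, teicoplanin and daptomycin were tested at linear 1-mg/liter concentration steps; oxacillin was tested by twofold dilutions. Plates were read at 24 h and again at 48 h so a slow-growing resistant subpopulation would not be missed. graSR-null mutants were made by allelic exchange, replacing graSR with a cat cassette.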
# [2] = tested on: Staphylococcus aureus; test: Antibacterial activity against mutated graSR gene knockout vancomycin-susceptible Staphylococcus aureus N315 after 24 hrs by agar dilution method; assay type: functional; conditions: N315, 24 h; procedure, shortened: as §1
# [3] = tested on: Staphylococcus aureus; test: Antibacterial activity against vancomycin-susceptible Staphylococcus aureus N315 harboring intact graR gene after 24 hrs by agar dilution method; assay type: functional; conditions: N315, 24 h
# Procedure, shortened: (§2)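 Host carries shuttle vector pYT3, either empty or carrying PCR-cloned graR (SA0614) from N315 (intact) or Mu50 (N197S mutant), introduced by electroporation and sequence-verified. MICs were determined by agar dilution per CLSI, with vancomycin MIC in BHI agar. Glycopeptides and daptomycin were tested at 1-mg/liter linear steps, oxacillin by twofold dilutions. Plates were read at 24 h and 48 h.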
# [4] = tested on: Staphylococcus aureus; test: Antibacterial activity against vancomycin-susceptible Staphylococcus aureus N315 harboring mutated graR gene after 48 hrs by agar dilution method; assay type: functional; conditions: N315, 48 h; procedure, shortened: as §2
# [5] = tested on: Staphylococcus aureus; test: Antibacterial activity against mutated graSR gene knockout vancomycin-susceptible Staphylococcus aureus N315 after 48 hrs by agar dilution method; assay type: functional; conditions: N315, 48 h; procedure, shortened: as §1
# [6] = tested on: Staphylococcus aureus; test: Antibacterial activity against vancomycin-susceptible Staphylococcus aureus N315 harboring intact graR gene after 48 hrs by agar dilution method; assay type: functional; conditions: N315, 48 h; procedure, shortened: as §2
# [7] = tested on: Staphylococcus aureus; test: Antibacterial activity against mutated graR gene knockout vancomycin-susceptible Staphylococcus aureus N315 after 48 hrs by agar dilution method; assay type: functional; conditions: N315, 48 h; procedure, shortened: as §1
# [8] = tested on: Staphylococcus aureus; test: Antibacterial activity against vancomycin-susceptible Staphylococcus aureus N315 after 24 hrs by agar dilution method; assay type: functional; conditions: N315, 24 h; procedure, shortened: as §1
# [9] = tested on: Staphylococcus aureus; test: Antibacterial activity against graSR gene knockout heterogeneous vancomycin-intermediate Staphylococcus aureus Mu3 after 48 hrs by agar dilution method; assay type: functional; conditions: Mu3, 48 h; procedure, shortened: as §1
# [10] = tested on: Staphylococcus aureus; test: Antibacterial activity against graSR gene knockout heterogeneous vancomycin-intermediate Staphylococcus aureus Mu3 after 24 hrs by agar dilution method; assay type: functional; conditions: Mu3, 24 h; procedure, shortened: as §1
# [11] = tested on: Staphylococcus aureus; test: Antibacterial activity against heterogeneous vancomycin-intermediate Staphylococcus aureus Mu3 harboring mutated graR gene after 48 hrs by agar dilution method; assay type: functional; conditions: Mu3, 48 h; procedure, shortened: as §2
# [12] = tested on: Staphylococcus aureus; test: Antibacterial activity against heterogeneous vancomycin-intermediate Staphylococcus aureus Mu3 after 48 hrs by agar dilution method; assay type: functional; conditions: Mu3, 48 h; procedure, shortened: as §1
# [13] = tested on: Staphylococcus aureus; test: Antibacterial activity against vancomycin-susceptible Staphylococcus aureus N315 harboring shuttle vector pYT3 after 24 hrs by agar dilution method; assay type: functional; conditions: N315, 24 h; procedure, shortened: as §2
# [14] = tested on: Staphylococcus aureus; test: Antibacterial activity against heterogeneous vancomycin-intermediate Staphylococcus aureus Mu3 harboring shuttle vector pYT3 after 48 hrs by agar dilution method; assay type: functional; conditions: Mu3, 48 h; procedure, shortened: as §2
# [15] = tested on: Staphylococcus aureus; test: Antibacterial activity against graSR gene knockout vancomycin-susceptible Staphylococcus aureus N315 after 48 hrs by agar dilution method; assay type: functional; conditions: N315, 48 h; procedure, shortened: as §1
# [16] = tested on: Staphylococcus aureus; test: Antibacterial activity against heterogeneous vancomycin-intermediate Staphylococcus aureus Mu3 harboring intact graR gene after 48 hrs by agar dilution method; assay type: functional; conditions: Mu3, 48 h; procedure, shortened: as §2
# [17] = tested on: Staphylococcus aureus; test: Antibacterial activity against vancomycin-susceptible Staphylococcus aureus N315 harboring mutated graR gene after 24 hrs by agar dilution method; assay type: functional; conditions: N315, 24 h; procedure, shortened: as §2
# [18] = tested on: Staphylococcus aureus; test: Antibacterial activity against vancomycin-susceptible Staphylococcus aureus N315 after 48 hrs by agar dilution method; assay type: functional; conditions: N315, 48 h; procedure, shortened: as §1
# [19] = tested on: Staphylococcus aureus; test: Antibacterial activity against mutated graR gene knockout vancomycin-susceptible Staphylococcus aureus N315 after 24 hrs by agar dilution method; assay type: functional; conditions: N315, 24 h; procedure, shortened: as §1
# [20] = tested on: Staphylococcus aureus; test: Antibacterial activity against mutated graR gene knockout heterogeneous vancomycin-intermediate Staphylococcus aureus Mu3 after 48 hrs by agar dilution method; assay type: functional; conditions: Mu3, 48 h; procedure, shortened: as §1
# [21] = tested on: Staphylococcus aureus; test: Antibacterial activity against vancomycin-intermediate Staphylococcus aureus Mu50 after 24 hrs by agar dilution method; assay type: functional; conditions: Mu50, 24 h; procedure, shortened: as §1
# [22] = tested on: Staphylococcus aureus; test: Antibacterial activity against heterogeneous vancomycin-intermediate Staphylococcus aureus Mu3 harboring mutated graR gene after 24 hrs by agar dilution method; assay type: functional; conditions: Mu3, 24 h; procedure, shortened: as §2
# [23] = tested on: Staphylococcus aureus; test: Antibacterial activity against vancomycin-susceptible Staphylococcus aureus N315 harboring shuttle vector pYT3 after 48 hrs by agar dilution method; assay type: functional; conditions: N315, 48 h; procedure, shortened: as §2
# [24] = tested on: Staphylococcus aureus; test: Antibacterial activity against heterogeneous vancomycin-intermediate Staphylococcus aureus Mu3 harboring intact graR gene after 24 hrs by agar dilution method; assay type: functional; conditions: Mu3, 24 h; procedure, shortened: as §2
# [25] = tested on: Staphylococcus aureus; test: Antibacterial activity against vancomycin-intermediate Staphylococcus aureus Mu50 after 48 hrs by agar dilution method; assay type: functional; conditions: Mu50, 48 h; procedure, shortened: as §1
# [26] = tested on: Staphylococcus aureus; test: Antibacterial activity against mutated graR gene knockout heterogeneous vancomycin-intermediate Staphylococcus aureus Mu3 after 24 hrs by agar dilution method; assay type: functional; conditions: Mu3, 24 h; procedure, shortened: as §1
# [27] = tested on: Staphylococcus aureus; test: Antibacterial activity against graSR gene knockout vancomycin-susceptible Staphylococcus aureus N315 after 24 hrs by agar dilution method; assay type: functional; conditions: N315, 24 h; procedure, shortened: as §1
# [28] = tested on: Staphylococcus aureus; test: Antibacterial activity against heterogeneous vancomycin-intermediate Staphylococcus aureus Mu3 harboring shuttle vector pYT3 after 24 hrs by agar dilution method; assay type: functional; conditions: Mu3, 24 h; procedure, shortened: as §2
# [29] = tested on: Staphylococcus aureus; test: Antibacterial activity against vancomycin-susceptible Staphylococcus aureus N315 harboring complement system vraSR by agar dilution method
Structure (SMILES),MIC [1],MIC [2],MIC [3],MIC [4],MIC [5],MIC [6],MIC [7],MIC [8],MIC [9],MIC [10],MIC [11],MIC [12],MIC [13],MIC [14],MIC [15],MIC [16],MIC [17],MIC [18],MIC [25],MIC [26],also measured
CCCCCCCCCC(=O)N[C@@H](Cc1c[nH]c2ccccc12)C(=O)N[C@H](CC(N)=O)C(=O)N[C@@H](CC(=O)O)C(=O)N[C@@H]1C(=O)NCC(=O)N[C@@H](CCCN)C(=O)N[C@@H](CC(=O)O)C(=O)N[C@H](C)C(=O)N[C@@H](CC(=O)O)C(=O)NCC(=O)N[C@H](CO)C(=O)N[C@@H]([C@H](C)CC(=O)O)C(=O)N[C@@H](CC(=O)c2ccccc2N)C(=O)O[C@@H]1C,1 µg/mL,1 µg/mL,0.5 µg/mL,1 µg/mL,1 µg/mL,0.5 µg/mL,1 µg/mL,0.5 µg/mL,0.5 µg/mL,0.5 µg/mL,3 µg/mL,1 µg/mL,0.5 µg/mL,2 µg/mL,0.5 µg/mL,3 µg/mL,1 µg/mL,0.5 µg/mL,3 µg/mL,3 µg/mL,MIC [19]: 1 µg/mL; MIC [20]: 3 µg/mL; MIC [21]: 3 µg/mL; MIC [22]: 3 µg/mL; MIC [23]: 0.5 µg/mL; MIC [24]: 3 µg/mL; MIC [27]: 0.5 µg/mL; MIC [28]: 1 µg/mL
CN[C@H](CC(C)C)C(=O)N[C@H]1C(=O)N[C@@H](CC(N)=O)C(=O)N[C@H]2C(=O)N[C@H]3C(=O)N[C@H](C(=O)N[C@H](C(=O)O)c4cc(O)cc(O)c4-c4cc3ccc4O)[C@H](O)c3ccc(c(Cl)c3)Oc3cc2cc(c3O[C@@H]2O[C@H](CO)[C@@H](O)[C@H](O)[C@H]2O[C@H]2C[C@](C)(N)[C@H](O)[C@H](C)O2)Oc2ccc(cc2Cl)[C@H]1O [VANCOMYCIN],,,,,,,,,,,,,,,,,,,8 µg/mL,3 µg/mL,MIC [29]: ≥ 4 µg/mL
Cc1onc(-c2ccccc2)c1C(=O)N[C@@H]1C(=O)N2[C@@H]1SC(C)(C)[C@@H]2C(=O)O [OXACILLIN],1020 µg/mL,0.5 µg/mL,0.5 µg/mL,0.25 µg/mL,0.5 µg/mL,1 µg/mL,4 µg/mL,2 µg/mL,1020 µg/mL,1020 µg/mL,1020 µg/mL,> 1020 µg/mL,4 µg/mL,> 1020 µg/mL,16 µg/mL,1020 µg/mL,0.25 µg/mL,8 µg/mL,512 µg/mL,1020 µg/mL,MIC [19]: 2 µg/mL; MIC [20]: 1020 µg/mL; MIC [21]: 512 µg/mL; MIC [22]: 1020 µg/mL; MIC [23]: 4 µg/mL; MIC [24]: 1020 µg/mL; MIC [27]: 4 µg/mL; MIC [28]: 1020 µg/mL
